Calls of active or inactive are those of the source. The calls are words filed in the database; no cut-off is given here.
Legend:
[1] = Displacement of [3H]-flumazenil from central-type benzodiazepine receptor in bovine cortical membrane after 90 mins by liquid-phase scintillation beta-counting method; assay type: cell membranes, Bos taurus
Method in brief: (§1)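 Competition binding against radiolabelled antagonist [3H]flumazenil in cortical membranes (bovine; human where listed); Ki reported as mean ± SEM of three independent determinations.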

Bos taurus [2] = species: Bos taurus; assay: Selectivity ratio, ratio of Ki for central-type benzodiazepine receptor in bovine cortical membrane to Ki for central-type benzodiazepine receptor in bovine cortical membrane in presence of 50 uM of GABA; assay type: cell membranes
Mus musculus [3] = assay: Antiamnestic activity in scopalamine-induced mouse amnesia model assessed as time spent in light box at 10 mg/kg, po administered 30 mins before test by passive avoidance test (reference value: 44.8 +/- 8.1 secs); assay type: functional
Method in brief: (§2)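 Passive avoidance in mice: compounds were given per os 30 min before the test, and scopolamine 1.5 mg kg-1 i.p. immediately after the punishment. Read-out was time recorded during the retention session. Values are mean ± SEM of at least 10 mice, compared with vehicle-treated animals.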

Mus musculus [4] = assay: Anxiolytic activity in mouse assessed as time spent in light box at 10 mg/kg, po administered 30 mins before test by light-dark box test; assay type: functional
Method in brief: (§3)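 Light-dark box in mice measured time in the light compartment. Compounds were given per os 30 min before testing, and diazepam 1 mg kg-1 subcutaneously as reference. Values are mean ± SEM of at least 10 mice, compared with vehicle-treated animals.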

Mus musculus [5] = assay: Antiamnestic activity in mouse assessed as prevention of scopalamine-induced amnesia at 10 mg/kg, po administered 30 mins before test by passive avoidance test; assay type: functional, organism-based; method in brief: as §2
Mus musculus [6] = species: Mus musculus; assay: Myorelaxant effect in mouse assessed as effect on motor coordination after 30 mins by rotarad test; assay type: organism-based; conditions: in vivo, 0.5 h
Method in brief: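 Rota-rod test of motor coordination in mice, with compounds given per os 30 min before testing. Values are mean ± SEM of at least 10 mice.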

Mus musculus [7] = assay: Antiamnestic activity in scopolamine induced mouse amnesia model assessed as time spent in light box at 1 mg/kg, po administered 30 mins before test by passive avoidance test; assay type: functional, organism-based; method in brief: as §2
Rattus norvegicus [8] = species: Rattus norvegicus; assay: Inverse agonist activity at central-type benzodiazepine receptor in Sprague-Dawley rat cerebrocortical synaptoneurosomes assessed as decrease in 36Cl- flow after 10 secs by liquid-phase scintillation beta-counting method
Mus musculus [9] = assay: Neurotoxicity in mouse assessed as effect on neurological and muscular abilities at 10 mg/kg, po after 30 mins by Hole-Board test; assay type: toxicity, organism-based; conditions: in vivo, 0.5 h
Method in brief: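 Hole-board test 30 min after oral dosing at 10 mg kg-1 counted movements (motor activity) and head inspections (exploratory activity). Values are mean ± SEM of at least 10 mice, compared with vehicle controls.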

Mus musculus [10] = assay: Antiamnestic activity in scopolamine induced mouse amnesia model assessed as time spent in light box at 3 mg/kg, po administered 30 mins before test by passive avoidance test (reference value: 44.8 +/- 8.1 secs); assay type: functional; method in brief: as §2
Mus musculus [11] = assay: Anxiolytic activity in mouse assessed as time spent in light box at 3 mg/kg, po administered 30 mins before test by light-dark box test; assay type: functional; method in brief: as §3
Mus musculus [12] = assay: Anxiolytic activity in po dosed mouse assessed as increase in time spent in light box administered 30 mins before test by light-dark box test; assay type: functional, organism-based; method in brief: as §3
Brain [13] = assay: Neuroprotective activity against oxygen-glucose deprivation and reoxygenation-induced injury in Sprague-Dawley rat brain cortical slices assessed as maximum recovery in LDH release at 50 uM treated during 90 mins of reperfusion phase measured after 90 mins by spetrophotometric method; assay type: functional
Method in brief: (§4)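 Rat brain cortical slices in ACSF underwent 30 min oxygen/glucose deprivation, then 90 min reoxygenated ACSF (reperfusion). Controls were kept 120 min in ACSF. Compounds (0.1–100 µM) were added only during reperfusion, and LDH release was measured. Data are means ± SEM of at least 4 experiments, analysed by ANOVA with Dunnett post test. The effective concentration is that giving the largest reduction, and recovery is the % reversion at that concentration.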

Rattus norvegicus [14] = species: Rattus norvegicus; assay: Partial agonist activity at central-type benzodiazepine receptor in Sprague-Dawley rat cerebrocortical synaptoneurosomes assessed as increase in 36Cl- influx after 10 secs by liquid-phase scintillation beta-counting method
Mus musculus [15] = assay: Anxiolytic activity against mouse assessed as increase in time spent in light box at 10 mg/kg, po administered 30 mins before test by light-dark box test; assay type: functional, organism-based; method in brief: as §3
Mus musculus [16] = assay: Anxiolytic activity in mouse assessed as time spent in light box at 30 mg/kg, po administered 30 mins before test by light-dark box test; assay type: functional; method in brief: as §3
Mus musculus [17] = assay: Antiamnestic activity in scopolamine induced mouse amnesia model assessed as time of retention session in light box at 30 mg/kg, po administered 30 mins before test by passive avoidance test (reference value: 44.8 +/- 8.1 secs); assay type: functional; method in brief: as §2
Rattus norvegicus [18] = species: Rattus norvegicus; assay: Antagonist activity at central-type benzodiazepine receptor in Sprague-Dawley rat cerebrocortical synaptoneurosomes assessed as decrease in 36Cl- flow after 10 secs by liquid-phase scintillation beta-counting method
Mus musculus [19] = assay: Anxiolytic activity in mouse assessed as increase in time spent in light box at 1 mg/kg, po administered 30 mins before test by light-dark box test; assay type: functional, organism-based; method in brief: as §3
Bos taurus [20] = species: Bos taurus; assay: Displacement of [3H]-flumazenil from central-type benzodiazepine receptor in bovine cortical membrane at 1000 nM after 90 mins by liquid-phase scintillation beta-counting method; assay type: cell membranes; method in brief: as §1
Brain [21] = assay: Neuroprotective activity against oxygen-glucose deprivation and reoxygenation-induced injury in Sprague-Dawley rat brain cortical slices assessed as maximum recovery in LDH release at 5 uM treated during 90 mins of reperfusion phase measured after 90 mins by spetrophotometric method; assay type: functional; method in brief: as §4
Mus musculus [22] = assay: Anxiolytic activity in mouse assessed as increase in time spent in light box at 1 mg/kg, sc administered 30 mins before test by light-dark box test; assay type: functional, organism-based
Method in brief: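 Mice, light-dark box test for anxiolytic effect; agent given subcutaneously (1 mg kg-1) 30 min before testing; time in light box recorded; mean ± SEM of at least 10 mice; significance vs vehicle-treated mice.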

| SMILES | Ki [1] [nM] | Ratio Ki (Bos taurus [2]) | Time (Mus musculus [4]) [s] | Activity (Mus musculus [5]) | Activity (Mus musculus [6]) | Activity (Rattus norvegicus [8]) | Activity (Mus musculus [9]) | Time (Mus musculus [11]) [s] | Activity (Mus musculus [15]) | further results |
| --- | --- | --- | --- | --- | --- | --- | --- | --- | --- | --- |
| CCCN(CCC)C(=O)c1cc2c(C(=O)OCC)ncn2c2ccc(F)cc12 | 0.44 | 0.8 | 181.4 | Active | Non-toxic | Active | Non-toxic | – | – | Time (Mus musculus [3]): 99.6 s; Activity (Mus musculus [7]): Active |
| CCCCN(C)C(=O)c1cc2c(C(=O)OC(C)(C)C)ncn2c2ccccc12 | 1.8 | 0.62 | 167.2 | Active | Non-toxic | Active | Non-toxic | 144.8 | – | Time (Mus musculus [10]): 73.5 s; Activity (Mus musculus [12]): Dose-dependent effect |
| CCCN(CCC)C(=O)c1c(C)c2c(C(=O)OCC)ncn2c2ccccc12 | 1.5 | 1.3 | – | Active | Non-toxic | – | Non-toxic | 153.4 | Active | Activity (Brain [13]): 44%; Activity (Rattus norvegicus [14]): Active |
| Cc1c(C(=O)N(C)Cc2ccccc2)c2ccccc2n2cnc(C(=O)OC(C)(C)C)c12 | 2.6 | 1 | – | inactive | Non-toxic | – | Non-toxic | – | inactive | Time (Mus musculus [16]): <=139.2 s; Time (Mus musculus [17]): <=77.9 s; Antagonist activity (Rattus norvegicus [18]): Active; Activity (Mus musculus [19]): inactive |
| Cc1c(-c2ccccc2)c2ccccc2n2cnc(C(=O)N(C)Cc3ccccc3)c12 | > 1000 | – | – | – | – | – | – | – | – | inhibition (Bos taurus [20]): 19% |
| CN1C(=O)CN=C(c2ccccc2)c2cc(Cl)ccc21 [DIAZEPAM] | – | – | – | – | – | – | – | – | – | Activity (Brain [21]): 55.9%; Activity (Mus musculus [22]): Active |
